How the values were obtained:
[1] = Intrinsic clearance in human microsome assessed as rate of metabolism; type: ADME; conditions: microsomes
Summary of the method: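 Compound from a DMSO stock was incubated with human liver microsomes. Rate of metabolism is expressed in μL/min/mg.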

[2] = biological target: T1, Estrogen receptor (Homo sapiens) (UniProt P03372); assay: Induction of ERalpha degradation in human MCF7 cells at 0.1 uM incubated for 18 to 22 hrs immuno-fluorescence assay relative to control; type: cell-based
T1 sequence (whole entry): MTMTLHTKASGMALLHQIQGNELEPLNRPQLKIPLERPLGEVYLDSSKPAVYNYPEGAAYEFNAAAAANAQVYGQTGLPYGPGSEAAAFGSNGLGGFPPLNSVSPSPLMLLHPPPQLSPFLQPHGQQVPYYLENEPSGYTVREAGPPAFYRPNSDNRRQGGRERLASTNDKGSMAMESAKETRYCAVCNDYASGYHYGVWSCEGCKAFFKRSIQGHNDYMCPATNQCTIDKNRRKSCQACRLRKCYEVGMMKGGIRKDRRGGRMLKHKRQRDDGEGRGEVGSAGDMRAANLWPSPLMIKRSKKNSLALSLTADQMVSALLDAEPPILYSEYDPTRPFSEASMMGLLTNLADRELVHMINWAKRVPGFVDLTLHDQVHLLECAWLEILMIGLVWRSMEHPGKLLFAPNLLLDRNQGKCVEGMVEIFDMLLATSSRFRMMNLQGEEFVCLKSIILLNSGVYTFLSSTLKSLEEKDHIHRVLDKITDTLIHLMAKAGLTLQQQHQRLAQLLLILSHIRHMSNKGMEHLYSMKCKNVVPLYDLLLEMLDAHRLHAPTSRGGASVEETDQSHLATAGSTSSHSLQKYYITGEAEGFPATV

[3] = Fraction unbound in human plasma by equilibrium dialysis method; type: ADME, cell-free
Summary of the method: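 Binding was measured by equilibrium dialysis in 10% human plasma, with compound added from a DMSO stock.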

Estrogen receptor [4] = biological target: T2, Estrogen receptor (Homo sapiens, UniProt P03372); assay: Displacement of fluorescent labelled fluormone ES2 from human recombinant GST tagged ER alpha LBD ( 282 to 595 residues) expressed in baculovirus infected insect cells incubate for 20 mins measured after 1 hr by TR-FRET Lanthascreen assay
T2 sequence (P03372 whole entry): T1 sequence (whole entry)
Summary of the method: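 ER binding was reported as n ≥ 2 determinations, with SEM within 0.3 log units.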

[5] = Intrinsic clearance in rat hepatocytes assessed rate of metabolism per 10^6 cells; type: ADME, cell-based, Hepatocyte; conditions: read-out: CLH
Summary of the method: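 Compound from a DMSO stock was incubated with isolated rat hepatocytes diluted to 1 × 10^6 cells/mL. Rate of metabolism is expressed in μL/min/10^6 cells.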

Estrogen receptor [6] = biological target: T2, Estrogen receptor; assay: Induction of ERalpha degradation in human MCF7 cells incubated for 18 to 22 hrs by immuno-fluorescence assay; type: cell-based
[7] = Volume of distribution at steady state in rat at 0.5 mg/kg or 1 mg/kg, […]; type: ADME, organism-based; conditions: in vivo
[8] = Half-life in rat at 0.5 mg/kg, iv; type: ADME, organism-based; conditions: in vivo
Summary of the method: (§1)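 Rats were given 0.5 mg/kg IV in 5% DMSO:95% hydroxylpropyl β-cyclodextrin or 10% DMA:90% Captisol, and 1 mg/kg orally as a 0.1% HMPC/tween suspension or a 10% DMSO:90% cyclodextrin solution. Plasma clearance, Vdss and half-life came from the IV arm; AUC came from the oral arm; bioavailability F (%) was also reported.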

[9] = Lipophilicity, log D of compound at pH 7.4 by shake-flask method; type: physicochemical; conditions: buffer
Summary of the method: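 logD at pH 7.4 was measured by the shake-flask method.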

[10] = AUC in rat at 1 mg/kg, po; type: ADME, organism-based; set-up: dose 1 mg/kg; conditions: in vivo; summary of the method: as §1
[11] = Clearance in rat plasma at 0.5 mg/kg, iv and 1 mg/kg, po; type: ADME, organism-based; summary of the method: as §1
[12] = Oral bioavailability in rat at 1 mg/kg; type: ADME, organism-based; conditions: in vivo; summary of the method: as §1
[13] = Efflux ratio of intrinsic permeability from basolateral to apical side over apical to basolateral side in human Caco2 cells at 7.4:7.4 apical: basolateral pH at 10 uM; type: ADME, cell-based; conditions: Caco-2, pH 7.4
[14] = biological target: T1, Estrogen receptor (Homo sapiens); assay: Induction of ERalpha degradation in human CAMA-1 cells at 0.1 uM incubated for 18 to 22 hrs Western blot assay relative to fulvestrant; type: cell-based
Summary of the method: (§2)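 Western blot read-out of ERα protein loss in MCF-7 and CAMA-1 breast cancer cells treated with compound at 0.1 μM. Degradation expressed as percentage relative to fulvestrant.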

[15] = biological target: T1, Estrogen receptor (Homo sapiens); assay: Induction of ERalpha degradation in human MCF7 cells at 0.1 uM incubated for 18 to 22 hrs Western blot analysis relative to fulvestrant; type: cell-based; summary of the method: as §2

| Structure (SMILES) | microsomal CLint [1] [µL/min/mg] | Activity [2] [%] | fraction unbound [3] | IC50 (Estrogen receptor [4]) [nM] | hepatocyte CLint [5] [µL/min/1e6 cells] | IC50 (Estrogen receptor [6]) [nM] | Vdss [7] [L/kg] | half-life [8] [min] | logD [9] | AUC [10] [µM·h] | clearance [11] [mL/min/kg] | bioavailability [12] [%] | efflux ratio at 10 µM [13] | Activity [14] [%] | Activity [15] [%] |
| --- | --- | --- | --- | --- | --- | --- | --- | --- | --- | --- | --- | --- | --- | --- | --- |
| C[C@@H]1Cc2c(ccc3[nH]nc(F)c23)[C@@H](c2ccc(NC3CN(CCCF)C3)c(F)n2)N1CC(F)(F)F | 44 | 99 | 0.068 | 1 | 10 | 0.0501 |  |  |  |  |  |  |  |  |  |
| C[C@@H]1Cc2c(ccc3[nH]ncc23)[C@@H](c2ccc(NC3CN(CCCF)C3)cn2)N1CC(F)F | 28 | 99 |  |  |  |  |  |  |  |  |  |  |  |  |  |
| C[C@@H]1Cc2c(ccc3[nH]ncc23)[C@@H](c2ccc(NC3CN(CCCF)C3)c(F)n2)N1CC(F)(F)F | 20 | 98 | 0.16 |  | 36 |  | 7.7 | 114 | 3 | 0.22 | 65 | 34 |  |  |  |
| C[C@@H]1Cc2c(c(F)cc3[nH]ncc23)[C@@H](c2ccc(NC3CN(CCCF)C3)cn2)N1CC(F)(F)F | 8 | 95 | 0.19 | 15.8 | 11 | 5.01 |  |  | 2.7 |  |  |  |  |  |  |
| C[C@@H]1Cc2c(cc(F)c3[nH]ncc23)[C@@H](c2ccc(NC3CN(CCCF)C3)cn2)N1CC(F)(F)F | 19 | 98 | 0.14 | 0.501 | 20 | 0.2 |  |  | 3.2 |  |  |  |  |  |  |
| C[C@@H]1Cc2c(ccc3[nH]nc(F)c23)[C@@H](c2ncc(NC3CN(CCCF)C3)cc2F)N1CC(F)(F)F | 34 | 99 | 0.054 | 1.26 | 10 |  | 17 | 576 |  | 0.76 | 24 | 60 | 1.4 |  |  |
| C[C@@H]1Cc2c(c(O)cc3[nH]ncc23)[C@@H](c2ccc(NC3CN(CCCF)C3)cn2)N1CC(F)(F)F | 5 | > 80 |  | 39.8 | 11 | 126 |  |  | 2.3 |  |  |  |  |  |  |
| COc1cc2[nH]ncc2c2c1[C@@H](c1ccc(NC3CN(CCCF)C3)cn1)N(CC(F)(F)F)[C@H](C)C2 | 26 | 40 | 0.32 | 501 | 6 | 2.51 |  |  | 2.4 |  |  |  |  |  |  |
| FCCCN1CC(Nc2ccc([C@@H]3c4ccc5[nH]ncc5c4C[C@@H](C(F)F)N3CC(F)F)nc2)C1 | 34 | 97 | 0.28 |  | 32 |  |  |  |  |  |  |  |  |  |  |
| C[C@@H]1Cc2c(ccc3[nH]ncc23)[C@@H](c2ncc(NC3CN(CCCF)C3)cc2F)N1CC(F)(F)F | 19 | 98 | 0.16 | 2 | 24 | 0.251 |  |  | 3 |  |  |  | 7 | 98 | 96 |
| C[C@@H]1Cc2c(ccc3[nH]ncc23)[C@@H](c2ccc(NC3CN(CCCF)C3)cn2)N1CC(F)(F)F [CAMIZESTRANT] | 12 | 99 |  |  |  |  |  |  | 2.9 |  |  |  |  | 98 | 95 |
| C[C@@H]1Cc2c(ccc3[nH]ncc23)[C@@H](c2ncc(NC3CN(CCCF)C3)cc2F)N1CC(F)(F)CF | 26 | 98 |  |  | 55 |  |  |  |  |  |  |  |  |  |  |

Source: ChEMBL document CHEMBL4725497, “Addition of Fluorine and a Late-Stage Functionalization (LSF) of the Oral SERD AZD9833” (ACS Med Chem Lett, 2020)
